Activity calls are given as the source filed them. The rule behind the calls is not given here.
Legend:
[1] = molecular target: T1, Prostaglandin G/H synthase 2 (Homo sapiens, UniProt P35354); type: tissue-based, Blood
T1 sequence (P35354 whole entry): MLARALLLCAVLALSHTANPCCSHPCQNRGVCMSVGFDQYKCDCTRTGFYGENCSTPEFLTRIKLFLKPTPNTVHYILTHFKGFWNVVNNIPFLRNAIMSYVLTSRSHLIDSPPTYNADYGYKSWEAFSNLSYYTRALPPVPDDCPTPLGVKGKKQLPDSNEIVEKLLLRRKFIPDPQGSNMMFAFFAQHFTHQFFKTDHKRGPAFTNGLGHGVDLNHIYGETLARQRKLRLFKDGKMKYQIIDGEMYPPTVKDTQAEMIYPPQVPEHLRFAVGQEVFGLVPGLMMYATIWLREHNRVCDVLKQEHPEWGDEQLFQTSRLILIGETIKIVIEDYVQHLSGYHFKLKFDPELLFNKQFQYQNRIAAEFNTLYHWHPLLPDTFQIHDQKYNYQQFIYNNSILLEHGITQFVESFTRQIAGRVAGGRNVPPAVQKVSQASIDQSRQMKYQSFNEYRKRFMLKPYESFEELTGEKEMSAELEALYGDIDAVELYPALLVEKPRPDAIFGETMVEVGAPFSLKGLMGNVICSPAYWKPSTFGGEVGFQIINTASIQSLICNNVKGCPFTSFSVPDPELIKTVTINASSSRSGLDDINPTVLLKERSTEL

[2] = tested on: Rattus norvegicus; test: Lethality in Wistar rat at 30 mg/kg, ip in carrageenan-induced paw oedema model; type: functional, organism-based; parameters: dose 30 mg/kg
In short: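 Wistar rats (250 g) were dosed ip from a 10 mg/mL DMSO solution, 1 h before 0.1 mL of 1% λ-carrageenan in the right hind paw. Deaths were noted over the following 3 h paw-oedema period in groups of six rats.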

[3] = Dissociation constant, pKa by sulfonamide/sulfonamidate equilibrium; type: physicochemical
In short: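 pKa was determined by UV spectrophotometry, to assign each compound's ionic state at pH 7.4.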

[4] = Dissociation constant, pKa by pyridinium/pyridine equilibrium; type: physicochemical
In short: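 Ionisation constant measured by UV spectrophotometry.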

[5] = molecular target: Prostaglandin G/H synthase 1 (Homo sapiens, UniProt P23219)
[6] = tested on: Rattus norvegicus; test: Antiinflammatory activity against carrageenan-induced oedema in Wistar rat paw at 3 mg/kg, ip after 3 hrs relative to control; type: functional; conditions: route intraperitoneal
In short: (§1)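 Wistar rats (250 g) got the drug ip from a 10 mg/mL DMSO solution. 1 h later, 0.1 mL of 1% λ-carrageenan was injected into the plantar region of the right paw. After 3 h the rats were euthanized with nembutal (100 mg/kg), and paws were cut at the ankle and weighed. Swelling inhibition is given as % vs the control group (6 rats/group, mean ± SEM).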

[7] = tested on: Rattus norvegicus; test: Antiinflammatory activity against carrageenan-induced oedema in Wistar rat paw at 10 mg/kg, ip after 3 hrs relative to control; type: functional; conditions: route intraperitoneal
In short: as §1

[8] = tested on: Rattus norvegicus; test: Antiinflammatory activity against carrageenan-induced oedema in Wistar rat paw at 30 mg/kg, ip after 3 hrs relative to control; type: functional; conditions: route intraperitoneal
In short: as §1

[9] = species: Homo sapiens; test: Selectivity ratio of IC50 for human COX1 to IC50 for human COX2
In short: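 Human whole blood, each compound tested in triplicate at 0.01–100 µmol/L final, vehicle DMSO. COX-1: blood preincubated 15 min at 37 °C, stimulated with calcium ionophore A-23,187 for 15 min, serum TXB2 by EIA. COX-2: heparinized blood preincubated 15 min, then LPS (100 µg/mL final, E. coli B4) for 24 h at 37 °C, plasma PGE2 by EIA. Ratio taken as IC50 COX-1/IC50 COX-2.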

Sequence of Prostaglandin G/H synthase 1 (P23219 whole entry): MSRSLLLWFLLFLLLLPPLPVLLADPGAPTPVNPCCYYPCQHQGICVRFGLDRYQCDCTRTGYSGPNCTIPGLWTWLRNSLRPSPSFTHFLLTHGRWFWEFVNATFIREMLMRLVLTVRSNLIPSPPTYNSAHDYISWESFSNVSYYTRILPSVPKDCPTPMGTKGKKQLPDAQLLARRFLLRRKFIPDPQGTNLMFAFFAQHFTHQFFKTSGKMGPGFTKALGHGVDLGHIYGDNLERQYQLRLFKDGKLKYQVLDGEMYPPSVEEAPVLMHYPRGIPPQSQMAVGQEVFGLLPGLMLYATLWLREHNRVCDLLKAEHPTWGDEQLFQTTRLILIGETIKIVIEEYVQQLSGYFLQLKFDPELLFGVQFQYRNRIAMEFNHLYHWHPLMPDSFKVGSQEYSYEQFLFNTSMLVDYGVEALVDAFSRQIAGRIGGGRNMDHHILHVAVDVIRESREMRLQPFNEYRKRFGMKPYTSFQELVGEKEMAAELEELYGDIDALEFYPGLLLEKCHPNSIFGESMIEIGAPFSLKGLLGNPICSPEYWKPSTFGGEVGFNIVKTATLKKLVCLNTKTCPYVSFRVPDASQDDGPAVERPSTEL

With CS(=O)(=O)Nc1ccncc1Oc1ccccc1 the IC50 [1] was > 100000 nM, the Activity [2] was “Active” and the pKa [3] was 2.98. The pKa [4] was 8.13 and the IC50 [5] was 410 nM.
For CS(=O)(=O)Nc1ccncc1S(=O)(=O)c1ccccc1, the IC50 [1] was > 100000 nM and the IC50 [5] was > 100000 nM.
For O=S(=O)(c1ccccc1)c1cnccc1NS(=O)(=O)C(F)(F)F, the IC50 [1] was > 100000 nM, the pKa [3] was < 1 and the pKa [4] was 5.3. The IC50 [5] was > 100000 nM.
CS(=O)(=O)Nc1ccc([N+](=O)[O-])cc1Oc1ccccc1 [NIMESULIDE] gave an inhibition in vivo at 3 mg/kg [6] of 23.7%, an inhibition in vivo at 10 mg/kg [7] of 40.2% and an inhibition in vivo at 30 mg/kg [8] of 44.3%.
With CCS(=O)(=O)Nc1ccncc1Oc1ccccc1 the IC50 [1] was 14100 nM, the Ratio IC50 [9] was 0.38 and the IC50 [5] was 5340 nM.
CN(c1ccccc1)c1cnccc1NS(=O)(=O)C(F)(F)F showed an IC50 [1] of 47600 nM, a Ratio IC50 [9] of 0.097 and an IC50 [5] of 4630 nM.
Compound COc1ccc(Oc2cnccc2NS(C)(=O)=O)cc1 has an IC50 [1] of 2360 nM, a Ratio IC50 [9] of 0.76 and an IC50 [5] of 1810 nM.
In the case of O=S(=O)(Nc1ccncc1[S+]([O-])c1ccccc1)C(F)(F)F (stereo not drawn), the IC50 [1] is reported as > 100000 nM, the pKa [3] is reported as < 1 and the pKa [4] is reported as 5.69. For the same compound, the IC50 [5] was 25600 nM.
For O=S(=O)(Nc1ccncc1Oc1cc(Cl)cc(Cl)c1)C(F)(F)F, the IC50 [1] was > 100000 nM and the IC50 [5] was > 100000 nM.
With O=S(=O)(Nc1ccncc1Oc1ccccc1Cl)C(F)(F)F the IC50 [1] was 150 nM, the Ratio IC50 [9] was 1.74 and the IC50 [5] was 270 nM.
For O=S(=O)(Nc1ccncc1Nc1ccccc1)C(F)(F)F, the IC50 [1] was 90 nM, the Ratio IC50 [9] was 2.03 and the inhibition in vivo at 3 mg/kg [6] was 22.7%. The inhibition in vivo at 10 mg/kg [7] was 34.5%, the inhibition in vivo at 30 mg/kg [8] was 44% and the IC50 [5] was 180 nM.
Work on CS(=O)(=O)Nc1ccncc1Oc1ccc(Cl)cc1 yielded an IC50 [1] of 1870 nM, a Ratio IC50 [9] of 0.77 and an inhibition in vivo at 3 mg/kg [6] of 28.7%. For the same compound, the inhibition in vivo at 10 mg/kg [7] was 35.1%, the Activity [2] was “Active” and the pKa [3] was < 4. For the same compound, the pKa [4] was 7.97 and the IC50 [5] was 1450 nM.
With CCCS(=O)(=O)Nc1ccncc1Oc1ccccc1 the IC50 [1] was > 100000 nM and the IC50 [5] was 18400 nM.
For O=S(=O)(Nc1ccncc1Oc1cccc(Cl)c1)C(F)(F)F, the IC50 [1] was > 100000 nM and the IC50 [5] was 2270 nM.
Work on CS(=O)(=O)Nc1ccncc1Oc1ccc(Cl)cc1Cl yielded an IC50 [1] of 120 nM, a Ratio IC50 [9] of 5.15 and an inhibition in vivo at 3 mg/kg [6] of 20.9%. For the same compound, the inhibition in vivo at 10 mg/kg [7] was 15.8%, the inhibition in vivo at 30 mg/kg [8] was 32.7% and the pKa [3] was < 4. The pKa [4] was 7.81 and the IC50 [5] was 620 nM.
In the case of CS(=O)(=O)Nc1ccncc1Oc1cc(Cl)cc(Cl)c1, the IC50 [1] is reported as > 100000 nM, the inhibition in vivo at 3 mg/kg [6] is reported as 18% and the inhibition in vivo at 10 mg/kg [7] is reported as 18%. For the same compound, the inhibition in vivo at 30 mg/kg [8] was 21.3% and the IC50 [5] was > 100000 nM.
Work on O=S(=O)(Nc1ccncc1Oc1ccc(Br)cc1)C(F)(F)F yielded an IC50 [1] of 13800 nM, a Ratio IC50 [9] of 0.02 and an inhibition in vivo at 3 mg/kg [6] of 5%. For the same compound, the inhibition in vivo at 10 mg/kg [7] was 8.33%, the inhibition in vivo at 30 mg/kg [8] was 36.7% and the IC50 [5] was 240 nM.
With CCS(=O)(=O)Nc1ccncc1Oc1ccc(Cl)cc1 the IC50 [1] was 3280 nM, the Ratio IC50 [9] was 0.75 and the pKa [3] was < 4. It also gave a pKa [4] of 7.98 and an IC50 [5] of 2440 nM.
CS(=O)(=O)Nc1ccncc1Oc1cccc(Cl)c1 gave an IC50 [1] of 1990 nM, a Ratio IC50 [9] of 5.45 and an inhibition in vivo at 3 mg/kg [6] of 10.9%. The inhibition in vivo at 10 mg/kg [7] was 21%, the Activity [2] was “Active” and the pKa [3] was < 4. For the same compound, the pKa [4] was 7.74 and the IC50 [5] was 10900 nM.
Compound CS(=O)(=O)Nc1ccncc1Oc1ccccc1Cl has an IC50 [1] of 130 nM, a Ratio IC50 [9] of 7.92 and an inhibition in vivo at 3 mg/kg [6] of 9.47%. The inhibition in vivo at 10 mg/kg [7] was 37.5%, the inhibition in vivo at 30 mg/kg [8] was 62.8% and the IC50 [5] was 1030 nM.
With O=S(=O)(Nc1ccncc1Oc1ccccc1)C(F)(F)F the inhibition in vivo at 3 mg/kg [6] was 10.9%, the inhibition in vivo at 10 mg/kg [7] was 26% and the inhibition in vivo at 30 mg/kg [8] was 46.4%. For the same compound, the pKa [3] was < 1 and the pKa [4] was 6.81.
With O=S(=O)(Nc1ccncc1Oc1ccc(Cl)cc1)C(F)(F)F the IC50 [1] was 1530 nM, the Ratio IC50 [9] was 0.24 and the pKa [3] was < 1. For the same compound, the pKa [4] was 6.71 and the IC50 [5] was 360 nM.
For O=S(=O)(Nc1ccncc1Oc1ccc(Cl)cc1Cl)C(F)(F)F, the IC50 [1] was 2550 nM, the Ratio IC50 [9] was 0.54 and the IC50 [5] was 1370 nM.
CCCS(=O)(=O)Nc1ccncc1Oc1ccc(Cl)cc1 gave an IC50 [1] of 9690 nM, a Ratio IC50 [9] of 0.24 and an IC50 [5] of 2300 nM.
In the case of O=S(=O)(Nc1ccncc1Sc1ccccc1)C(F)(F)F, the IC50 [1] is reported as 530 nM, the Ratio IC50 [9] is reported as 0.78 and the pKa [3] is reported as < 1. The pKa [4] was 6.54 and the IC50 [5] was 410 nM.
For CS(=O)(=O)Nc1ccncc1Oc1ccc(Br)cc1, the IC50 [1] was 7600 nM, the Ratio IC50 [9] was 0.18 and the pKa [3] was < 4. It also gave a pKa [4] of 7.86 and an IC50 [5] of 1410 nM.
Work on CS(=O)(=O)Nc1ccncc1Sc1ccccc1 yielded an IC50 [1] of 1190 nM, a Ratio IC50 [9] of 3.05 and an inhibition in vivo at 3 mg/kg [6] of 7.44%. For the same compound, the inhibition in vivo at 10 mg/kg [7] was 40.7%, the Activity [2] was “Active” and the IC50 [5] was 3620 nM.
For COc1ccc(Oc2cnccc2NS(=O)(=O)C(F)(F)F)cc1, the IC50 [1] was 440 nM, the Ratio IC50 [9] was 0.59 and the IC50 [5] was 260 nM.
